Experimental data pooled from the literature.
Read-out: enzyme activity
Mode: inhibitor
PTGS1: Prostaglandin G/H synthase 1 (PTGS1, Ovis aries, UniProt P05979)
rep papain-like protease: Replicase polyprotein 1ab, papain-like protease (rep, Porcine epidemic diarrhea virus, UniProt P0C6Y4)
IPMK: Inositol polyphosphate multikinase (IPMK, Homo sapiens, UniProt Q8NFU5)

O=C(COC(=O)c1ccccc1Nc1cccc(C(F)(F)F)c1)Nc1ccc(F)cc1  IC50 (PTGS1): 151 µM
NS(=O)(=O)c1ccc(-n2nc(C(=O)NN=Cc3ccc(O)cc3)cc2-c2ccccc2)cc1  IC50 (PTGS1): 3.84 µM
COc1ccc(C(=O)NCc2cc(O)c(O)c(Br)c2)cc1  IC50 (rep papain-like protease; FRET): 2.46 µM
COc1ccc(C=NNC(=O)c2cc(-c3ccccc3)n(-c3ccc(S(N)(=O)=O)cc3)n2)cc1OC  IC50 (PTGS1): 9.78 µM
COCCNc1nc(NCc2cccc(C(=O)Nc3ccc(OC)cc3)c2)nc2[nH]cnc12  IC50 (IPMK): 63 µM
CC(=O)Oc1cccc(C(=O)NCc2cc(O)c(O)c(Br)c2)c1C  IC50 (rep papain-like protease; FRET): 2.76 µM
NS(=O)(=O)c1ccc(-n2nc(-c3nnc(CCl)o3)cc2-c2ccccc2)cc1  IC50 (PTGS1): 6.72 µM
COCCNc1nc(NCc2cccc(C(=O)Oc3ccc(OC)cc3)c2)nc2[nH]cnc12  IC50 (IPMK): 14 µM
CCC(C(=O)NCc1cc(O)c(O)c(Br)c1)c1ccccc1 (stereo not shown)  IC50 (rep papain-like protease; FRET): 10.6 µM
CC(C)N(CCC(=O)c1ccc2ccccc2c1)Cc1ccccc1  IC50 (Aldehyde dehydrogenase, dimeric NADP-preferring (ALDH3A1, Homo sapiens, UniProt P30838); fluorescence): < 10 µM
CC#CC(=O)N[C@H]1CCCN(c2c(F)cc(C(N)=O)c3[nH]c(C)c(C)c23)C1  IC50 (Dual specificity mitogen-activated protein kinase kinase 2 (MAP2K2, Homo sapiens, UniProt P36507)): > 5 µM
COc1cc(NC(=O)c2cnn(-c3ccc([N+](=O)[O-])cc3)c2C(F)(F)F)cc(OC)c1  IC50 (PTGS1): 1.74 µM
O=C1Nc2ccc(I)cc2/C1=C/c1cc(Br)c(O)c(Br)c1  IC50 (Mitogen-activated protein kinase kinase kinase 20 (MAP3K20, Homo sapiens, UniProt Q9NYL2)): 1.13 µM
Cn1c(C(=O)NCc2cc(O)c(O)c(Br)c2)cc2ccccc21  IC50 (rep papain-like protease; FRET): 8.08 µM
NC(N)=S  IC50 (Urease (Canavalia ensiformis, UniProt P07374)): 23.8 µM
O=C(NCc1cc(O)c(O)c(Br)c1)c1nccs1  IC50 (rep papain-like protease; FRET): 4.1 µM
Cc1ccc(S(=O)(=O)[N](Nc2ccc([N+](=O)[O-])cc2[N+](=O)[O-])[Sn]([Cl])[Cl])cc1  IC50 (PTGS1): 45.9 µM
COc1ccc(C(=O)NCc2cc(Br)c(OC)c(OC)c2)cc1  IC50 (Replicase polyprotein 1ab, main protease (rep, Porcine epidemic diarrhea virus, UniProt P0C6Y4); FRET): 5.19 µM
NS(=O)(=O)c1ccc(-n2nc(-c3nnc(S)o3)cc2-c2ccccc2)cc1  IC50 (PTGS1): 7.78 µM
